Reference: ChEMBL document CHEMBL5380838, “Novel Aryl Sulfonamide Derivatives as NLRP3 Inflammasome Inhibitors for the Potential Treatment of Cancer” (J Med Chem, 2023)
Active and inactive are the calls of the source. No cut-off for these calls is given here.

What was measured:
[1] = Cmax in C57BL/6 mouse at 25 mg/kg, ip measured for 0.083 to 24 hrs by LC-MS/MS analysis; assay type: ADME, organism-based; set-up: time upper 24 hrs, dose 25 mg/kg, time lower 0.083 hrs, route ip; settings: in vivo
How it was run: (§1)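 Female C57BL/6 mice, 8 weeks old, 25–30 g, given a single IP dose of 25 mg/kg. Sampling at 5 and 20 min and 1, 2, 3, 6, 8 and 24 h, 3 mice per timepoint; Li-heparin plasma from the cava vein. ACN/MeOH precipitation with diclofenac internal standard, then LC-MS/MS in ESI(−) MRM mode, range 1–2000 ng/mL. Noncompartmental analysis, linear trapezoidal AUC.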

THP-1 [2] = assay: Cytotoxicity against human THP-1 cells assessed as reduction in cell viability at 1 uM measured after 48 hrs by RealTime-Glo MT assay; assay type: toxicity, cell-based; settings: thp-1, 48 h
How it was run: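 THP-1 cells (10 × 10^4/well) treated with inhibitors at 1 µM and kept 48 h; RealTime-Glo reagent added, luminescence read every 12 h as a proxy for metabolically active cells; means of RLU ± SEM.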

THP-1 [3] = assay: Suppression of caspase-1 expression in LPS-treated human THP-1 cells at 1 to 1000 nM incubated for 30 mins followed by ATP stimulation for 1 hr by […]; assay type: functional, cell-based; settings: dose 1-1000 nM, time 90.0 min
How it was run: (§2)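 PMA-differentiated THP-1 cells (1 × 10^6/well) primed with LPS 1 µg/mL for 3 h, then DMSO or compound in serum-free medium for 30 min, then 5 mM ATP for 1 h. RIPA lysates (20 µg) and concentrated supernatants run on SDS-PAGE and western blotted for NLRP3, ASC, caspase-1 and IL-1β, normalized to GAPDH; three independent experiments.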

THP-1 [4] = assay: Suppression of ASC expression in LPS-treated human THP-1 cells at 1 to 1000 nM incubated for 30 mins followed by ATP stimulation for 1 hr […]; assay type: functional, cell-based; settings: dose 1-1000 nM, time 90.0 min; how it was run: as §2
THP-1 [5] = assay: Suppression of pro-IL-1beta expression in LPS-treated human THP-1 cells at 1 to 1000 nM incubated for 30 mins followed by ATP stimulation for 1 hr […]; assay type: functional, cell-based; settings: dose 1-1000 nM, time 90.0 min
BMDM [6] = assay: Effect on NLRC4 inflammasome activation in LPS-treated mouse BMDM cells assessed as IL-1beta release at 1 uM incubated for 30 mins followed by Salmonella typhimurium flagellin stimulation for 2 hrs by ELISA method; assay type: functional, cell-based; settings: time 150.0 min
How it was run: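 BMDMs primed with LPS 100 ng/mL for 3 h, then compound 1 µM in serum-free medium for 30 min, then flagellin 100 ng/mL for 2 h; supernatant mouse IL-1β by ELISA.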

BMDM [7] = assay: Effect on AIM2 inflammasome activation in LPS-treated mouse BMDM cells assessed as IL-1beta release at 1 uM incubated for 30 mins followed by Poly (dA:dT) stimulation for 4 hrs by ELISA method; assay type: functional, cell-based; settings: time 270.0 min
How it was run: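 BMDMs primed with LPS 100 ng/mL for 3 h, then compound 1 µM in serum-free medium for 30 min, then poly(dA:dT) 1 µg/mL transfected with lipofectamine 2000 for 4 h; supernatant mouse IL-1β by ELISA.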

BMDM [8] = assay: Effect on ASC level in LPS-treated mouse BMDM cells at 1 uM incubated for 30 mins followed by ATP stimulation for 1 hr by Hoechst staining based microscopy; assay type: functional, cell-based; settings: time 90.0 min
How it was run: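 BMDMs primed with LPS 1 µg/mL for 2 h, given DMSO or compound 1 µM for 30 min, then 5 mM ATP for 1 h. Cells fixed in 4% PFA, permeabilized with 0.1% Triton X-100, stained with anti-ASC overnight at 4 °C plus fluorescent secondary, nuclei Hoechst 1 µM; confocal imaging with 63× oil objective.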

BMDM [9] = assay: Effect on NLRP3-ASC interaction in LPS-treated mouse BMDM cells at 1 uM incubated for 30 mins followed by ATP stimulation for 1 hr by co-immunoprecipitation based Western blot analysis; assay type: functional, cell-based; settings: time 90.0 min
How it was run: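 BMDMs (1 × 10^7) primed with LPS 2 h, treated 1 µM compound 30 min, then ATP 1 h; lysed in HEPES/NaCl/glycerol/EDTA/0.5% Triton buffer with protease/phosphatase inhibitors; NLRP3–ASC co-immunoprecipitation, bait eluted in Laemmli buffer, western blot; representative of three independent experiments.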

Mus musculus = assay: Antiinflammatory activity in LPS-induced C57BL/6 mouse assessed as reduction in IL-1beta production in peritoneal exudate at 25 mg/kg, ip pretreated for 30 mins followed by LPS induction measured after 4 hrs by ELISA method; assay type: functional, organism-based; settings: time 4.5 hrs
How it was run: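 C57BL/6 mice given inhibitor 25 mg/kg IP (vehicle DMSO) 30 min before IP LPS 1 mg/kg; after 4 h, peritoneal exudate and blood collected, plasma from centrifugation 1000g 15 min 4 °C; IL-1β measured by ELISA; mean ± SEM of three independent experiments.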

B16-F10 [10] = assay: Effect on NLRP3 expression in cytosolic luciferase-transfected mouse B16-F10 cells xenografted in C57BL/6 mouse at 25 mg/kg, ip administered thrice weekly measured after 14 days by Western blot analysis; assay type: functional, organism-based; settings: time 14.0 day
How it was run: (§3)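 Tumors from luciferase-expressing B16-F10 grafts in C57BL/6 mice, dosed IP at 25 mg/kg thrice weekly (DMSO controls), were excised at endpoint and homogenized in sucrose/HEPES/IGEPAL lysis buffer. Lysates were western blotted and bands expressed as fold ratio over β-actin (n = 5).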

B16-F10 [11] = assay: Effect on cleaved caspase-1 expression in cytosolic luciferase-transfected mouse B16-F10 cells xenografted in C57BL/6 mouse at 25 mg/kg, ip administered thrice weekly measured after 14 days by Western blot analysis; assay type: functional, organism-based; settings: time 14.0 day; how it was run: as §3
B16-F10 [12] = assay: Effect on ASC expression in cytosolic luciferase-transfected mouse B16-F10 cells xenografted in C57BL/6 mouse at 25 mg/kg, ip administered thrice weekly measured after 14 days by Western blot analysis; assay type: functional, organism-based; settings: time 14.0 day; how it was run: as §3
B16-F10 [13] = assay: Antiproliferative activity against cytosolic luciferase-transfected mouse B16-F10 cells xenografted in C57BL/6 mouse assessed as effect on cell growth at 25 mg/kg, ip administered thrice weekly measured after 5 days; assay type: functional, organism-based; settings: time 5.0 day
[14] = Metabolic stability in human liver microsomes assessed as intrinsic clearance measured per mg protein at 1 uM measured upto 60 mins by LC-MS/MS analysis; assay type: ADME, Microsome; settings: read-out: CLH
How it was run: (§4)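 Pooled human or CD-1 male mouse liver microsomes at 0.5 mg/mL with test compound 1 µM in 50 mM phosphate pH 7.4 and 3 mM MgCl2, preincubated 10 min at 37 °C. Percent parent remaining vs 0 min measured by LC-MS/MS. Cli = k/microsomal conc. × 1000; mean ± SD, n = 2.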

[15] = Metabolic stability in mouse liver microsomes assessed as half life measured per mg protein at 1 uM measured upto 60 mins by LC-MS/MS analysis; assay type: ADME, Microsome; how it was run: as §4
[16] = Half life in C57BL/6 mouse at 25 mg/kg, ip measured for 0.083 to 24 hrs by LC-MS/MS analysis; assay type: ADME, organism-based; settings: in vivo, time 0.083-24 hrs; how it was run: as §1
[17] = Clast in C57BL/6 mouse at 25 mg/kg, ip measured for 0.083 to 24 hrs by LC-MS/MS analysis; assay type: ADME, organism-based; settings: in vivo, time 0.083-24 hrs; how it was run: as §1
[18] = AUC in C57BL/6 mouse at 25 mg/kg, ip measured for 0.083 to 24 hrs by LC-MS/MS analysis; settings: in vivo

With CC(C)[C@H](NS(=O)(=O)c1ccc([N+](=O)[O-])cc1)C(=O)Nc1c2c(cc3c1CCC3)CCC2 the Cmax [1] was 1670 ng/mL, the Activity (THP-1 [2]) was “Non-Toxic” and the Activity (THP-1 [3]) was “inactive”. For the same molecule, the Activity (THP-1 [4]) was “inactive”, the Activity (THP-1 [5]) was “inactive” and the Activity (BMDM [6]) was “inactive”. For the same molecule, the Activity (BMDM [7]) was “inactive”, the Activity (BMDM [8]) was “inactive” and the Activity (BMDM [9]) was “inactive”. The Activity (Mus musculus) was “Active”, the Activity (B16-F10 [10]) was “inactive” and the Activity (B16-F10 [11]) was “inactive”. The Activity (B16-F10 [12]) was “inactive”, the Activity (B16-F10 [13]) was “inactive” and the microsomal CLint at 1 µM [14] was 45.8 µL/min/mg. It also gave a half-life at 1 µM [15] of 4.8 h, a half-life [16] of 9.5 h and a Clast [17] of 67 ng/mL. It also gave an AUC [18] of 3880 ng/mL.hr.
